# Assay outcomes as filed in PubChem BioAssay.
# Sampled rows, rich in hits. Any-hit rate of the full collection: about 3%.
# Insulin prom inh – TRM-6 insulin promoter activity inhibition. TRM-6 cells (human fetal islet line), insulin promoter-eGFP reporter, imaging; reporter expression induced with tamoxifen. inhibition, % at 2 µM. 130,000 compounds, 0.9% hits;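 active means inhibition above the mean plus 3 SD, with well images judged a real hit on visual review, cut at about 60% in these data, passing the limit was not always enough; inconclusive means inhibition over the cutoff but images rejected on review; inactive means inhibition not above the cutoff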
# Ins promoter up – MIN6 insulin promoter up-regulation; AID 1625; MIN6 insulin promoter-GFP reporter, high-content imaging; stronger effect = higher value; 190,000 compounds, 0.3% hits; z-score at 5 µM;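 active means z-score above 3 at 5 µM with at least 500 cells counted in the well; inconclusive means wells under 500 cells, flagged as cytotoxic or low count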
# BB579 growth dn – yeast BB579 growth reduction in restrictive medium; inhibition, % at 10 µM; 140,000 compounds, 0.51% hits; AID 804; S. cerevisiae BB579 growth, OD615, 48 h;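 active means inhibition above a set limit, 3 SD over the mean compound inhibition, cut at about 44% in these data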
#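 Detection: OD615 turbidity measurement; Material: Saccharomyces cerevisiae DeaD strain BB579, replicative lifespan model yeast; Timing: 48 h exposure, 30 °C; Doses: single 10 µM dose; Medium: CSMM-D restrictive synthetic medium containing dextrose (glucose); Controls: amphotericin B at 10 µg/mL as positive control.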
# Yeast life ext – extends the lifespan of yeast; S. cerevisiae growth with nicotinamide, OD615; deaD strain in restrictive glucose medium; AID 775; inhibition of the nicotinamide effect, % at 10 µM; 130,000 compounds, 0.68% hits;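 active means inhibition above a set limit, placed 3 SD over the median of all compounds, cut at about 26% in these data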;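 further: 0% = nicotinamide-treated wells and 100% = cells grown without nicotinamide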
#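 Buffer or medium: CSMM-D glucose medium, restrictive; test system: modified budding yeast, DeaD strain; compound: single dose 10 µM compound, 0.25% DMSO; schedule: culture preincubation 4 h, compound exposure 48 h, both 30 °C; detection: optical density (absorbance) at 615 nm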
# RAM network inh – yeast RAM network inhibition; AID 868; S. cerevisiae dse1pr::URA3 reporter, 5-FOA growth OD615, 2 d; analog-sensitive cbk1-as2 kinase mutant strain; 190,000 compounds, 1.8% hits; inhibition, % at 50 µM;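 active means inhibition above a set limit, 3 SD over mean compound inhibition, cut at about 8.4% in these data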;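 further: 0% = DMSO-only wells with no growth and 100% = 10 µM 1-NA-PP1 full growth; inhibition rescues growth on 5-FOA so higher OD means more RAM inhibition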
# An asterisk follows results filed as active; ? = inconclusive; nt = no result shown.
SMILES,Insulin prom inh,Ins promoter up,BB579 growth dn,Yeast life ext,RAM network inh
CCOCCCn1c(C)nc2c[n+](CC(=O)c3ccc4ccccc4c3)cc(Br)c21,nt,-0.43,nt,nt,nt
C=CCn1c(SCC(=O)Nc2sccc2C(N)=O)nc2sc(CC)cc2c1=O,-15.4,0.08,-43.3,0.1,8.5*
CCOC(=O)c1sc(/S(C)=N\S(=O)(=O)c2cccc(Cl)c2)c2c1CCC=C2 (stereo not given),nt,0.65,nt,nt,nt
O=C1Nc2ccccc2N(O)N1c1cc(-c2ccccc2)[nH]n1,85.0*,0.41,nt,nt,3.3
C=CCC(CC=C)(NC(=O)c1cccc(C)c1)c1ccccc1,-80.0,-0.3,-21.9,0.7,2.3
Cc1c(C(=O)NN2CCOCC2)oc2c1ccc1ccccc12,-22.2,-1.42,nt,nt,-0.7
COc1ccc(Cc2nnc(Nc3ccc4c(c3)OCCO4)[nH]c2=O)cc1,nt,-0.09,nt,nt,2.8
O=C(/C(=C/c1ccccc1)n1cncn1)c1ccc(Cl)cc1Cl,65.5,0.02,11.7,48.5*,-0.8
Cc1cc(=O)n2[nH]c(CCC(=O)O)nc2n1,nt,0.21,nt,nt,nt
O=C(NC1CCCCC1)c1sc(N2CCOCC2)nc1-c1ccccc1,-39.3,0.71,-34.1,4.2,5.8
CCCc1cc(NC(=O)CCl)n(-c2ccccc2)n1,nt,nt,nt,nt,-0.8
C=CCNC1=C(Cl)C(=O)N(c2ccccc2Cl)C1=O,-22.2,0.05,-81.9,4.9,8.9*
COc1ccccc1C(C)NCC(=O)NCC(=O)Nc1ccc(F)c(F)c1F (stereo not given),25.0,-0.55,nt,nt,0.1
COc1ccc(C(=O)C2CCCN(S(=O)(=O)C(C)C)C2)c(C)c1 (stereo not given),nt,nt,nt,nt,-0.2
Cc1cc(C)c(S(=O)(=O)Nc2cccc(S(=O)(=O)NC3=NCCC3)c2)c(C)c1,-11.1,0.31,nt,nt,0.2
Cc1[nH]ccc(=O)c1OC1OC(CO)C(O)C(O)C1O (stereo not given),14.3,1.58,-15.7,-0.7,1.4
CN=c1scc(-c2cccs2)n1/N=C/c1ccccc1O,33.3,0.53,-7.6,-5.1,8.9*
N#Cc1ccc2c(c1)nc1ccccn12,78.6*,-0.24,nt,nt,1.1
CCOC(=O)C1=C(C)N(CCCC(=O)O)C(=O)NC1c1ccccc1OS(=O)(=O)c1ccc(C)cc1 (stereo not given),-35.0,0.25,-5.2,-0.6,8.4*
Cc1ccc(C)c(NC(=S)N(Cc2cccc(Br)c2)CC2CCC(C(=O)O)CC2)c1 (stereo not given),nt,-0.02,nt,nt,4.5
O=C(CSCc1ccc([N+](=O)[O-])cc1)Nc1ccc(S(=O)(=O)N2CCCCCC2)cc1,nt,-0.07,-22.4,7.5,10.2*
CCCC(=O)NC(=S)Nc1cccc(Cl)c1N1CCCCC1,-8.3,-0.07,-26.0,2.4,8.7*
Cc1cc(S(=O)(=O)N2CCN(c3c(C)cccc3C)CC2)ccc1F,16.2,0.93,-34.2,1.2,10.2*
COc1ccc(C)cc1S(=O)(=O)Nc1ccc(F)cc1,-28.2,-0.57,-0.5,-15.7,-0.4
COC(=O)c1ccccc1NC(=S)N(Cc1ccc2c(c1)OCO2)Cc1cc2cc(OC)ccc2[nH]c1=O,nt,nt,-43.2,8.0,8.5*
SMILES,Insulin prom inh,Ins promoter up,BB579 growth dn,Yeast life ext,RAM network inh
Cc1ccc(-n2nnnc2SCC(=O)NC2CCCc3ccccc32)c(C)c1 (stereo not given),-31.2,-0.06,-47.5,-1.9,8.5*
CN1CC=C2C(C#N)=C(N)C(C#N)(C#N)[C@H](c3ccoc3)[C@H]2C1,-14.3,nt,-40.6,-8.0,2.3
CC1=C(C)/C(=N\OS(=O)(=O)c2ccccc2)C=CC1=O,-183.3,nt,99.9*,-16.8,-1.8
O=c1c2ccccc2nc(-c2ccc(Cl)c(Cl)c2)n1O,41.9,-0.87,-17.2,76.2*,0.1
CC(=O)Nc1ccc(NC(=O)C2CCN(c3ccc(C(F)(F)F)cn3)CC2)cc1,31.4,0.33,nt,nt,2.2
Cc1cc(C)nc(NS(=O)(=O)c2ccc(N/C=C/C(=O)c3ccc(Cl)c(Cl)c3)cc2)n1,32.3,-0.18,-8.7,2.0,4.3
CC(=O)C1=C(C)NC(SCC(=O)c2ccc(Cl)cc2)=C(C#N)C1CC(C)C (stereo not given),40.0,0.53,-38.3,-4.3,9.1*
CC(C)(C)[C@@H]1C=C(C(=O)Nc2ccccc2)O[C@H](OCc2ccc(CO)cc2)C1,nt,0.74,nt,nt,8.5*
Cc1nc(-c2cccc(NS(C)(=O)=O)c2)cs1,nt,nt,-30.6,-7.1,1.7
